Data from PubChem BioAssay.
Active and inactive are the calls of the source.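 The calls were made as follows, unless noted: active = Her2 level under about 52% in both replicate screens, with viability over 70% of control (limit read from the data); inconclusive = Her2 under the limit in one screen only, or viability under 70%; inactive = Her2 level above the set limit.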

How the values were obtained:
[1] = Her2 expression decrease, cell viability multiplex – SKBR3 breast tumor cells, AlphaScreen, ATP viability, primary screen (AID 461); conditions: SKBR3 Her2 protein level, 18-24 h, measured here: SKBR3 viability, ATP luminescence, at 10 µM;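 as to Her2 level: lower value means less Her2 protein in the cells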;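 as to viability: percent of carrier control wells set as 100% viability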
[2] = target: Receptor tyrosine-protein kinase erbB-2 (Homo sapiens) (UniProt P04626); assay: as above; conditions: 18-24 h, at 10 µM, stronger effect = lower value
[3] = reduced viability of SK-BR-3 breast cancer cells – cell-based, 24 h, human, pilot screen (AID 572;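 active = viability at or below 10% of carrier control in both of two separate runs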;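 also: compound exposure lasted between 18 and 24 h rather than exactly 24 h; 100% = carrier-treated control wells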); conditions: SK-BR-3 viability, CellTiter-Glo luminescence, at 10 µM, stronger effect = lower value
[4] = HUVEC growth inhibition – cell-based, human, primary screen (AID 575;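 active = viability at or below 30% in both replicate assays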;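 also: 100% = median of untreated cell wells with 0.1% DMSO on each plate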); conditions: HUVEC proliferation, CellTiter-Glo luminescence, 72 h; at 10 µM; stronger effect = lower value
Outline: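 Test system: primary human umbilical vein endothelial cells. Quantity: 1250 cells/well. Compound: single 10 µM dose, 0.1% DMSO, from 5x medium stock. Timing: 72 h treatment at 37 °C. Detection: ATP-based CellTiter-Glo luminescent read. Benchmarks: vehicle and MePR control wells. Format: 384-well plates coated with collagen.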

[5] = H69AR cell proliferation blockers – human, duplicate replicates, primary screen (AID 580;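 active = viability at or under a set limit in both replicates, limit being median viability minus 3 SD, cut at about 48% in these data, passing the limit was not always enough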;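 also: 100% = mean luminescence of untreated wells and 0% = no signal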); conditions: H69AR lung tumor cells viability, ATP luminescence, 72 h; at 10 µM; stronger effect = lower value
[6] = MRP1 drug-resistance reversers in H69AR cells – cell-based, doxorubicin co-treatment, pilot screen (AID 601;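 active = viability loss from added drug above about 55%, and viability with drug at most 40%, in both replicates, limit read from the data, passing the limit was not always enough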); conditions: CellTiter-Glo, 72 h, at 10 µM; for differential viability (reversal): stronger effect = higher value
[7] = yeast transport mutant growth inhibition pilot in 384-well plates, post-Golgi transport modulator project (AID 636; in the data active = inhibition above about 31%); conditions: absorbance 615 nm, about 18 h, stronger effect = higher value
[8] = growth suppression of yeast trafficking mutant, preliminary HTS, modulators of trafficking downstream of Golgi apparatus project, 1536-format plate, OD 615 nm (AID 637; in the data active = inhibition above about 30%); conditions: yeast transport mutant growth, absorbance 615 nm, 18 h; stronger effect = higher value
[9] = H69AR cells + 2 uM doxorubicin, measured here: viability with 2 uM doxorubicin, stronger effect = lower value
[10] = H69AR cells, compound alone cytotoxicity

Sequence of Receptor tyrosine-protein kinase erbB-2 (Homo sapiens) (P04626 whole entry, looked up): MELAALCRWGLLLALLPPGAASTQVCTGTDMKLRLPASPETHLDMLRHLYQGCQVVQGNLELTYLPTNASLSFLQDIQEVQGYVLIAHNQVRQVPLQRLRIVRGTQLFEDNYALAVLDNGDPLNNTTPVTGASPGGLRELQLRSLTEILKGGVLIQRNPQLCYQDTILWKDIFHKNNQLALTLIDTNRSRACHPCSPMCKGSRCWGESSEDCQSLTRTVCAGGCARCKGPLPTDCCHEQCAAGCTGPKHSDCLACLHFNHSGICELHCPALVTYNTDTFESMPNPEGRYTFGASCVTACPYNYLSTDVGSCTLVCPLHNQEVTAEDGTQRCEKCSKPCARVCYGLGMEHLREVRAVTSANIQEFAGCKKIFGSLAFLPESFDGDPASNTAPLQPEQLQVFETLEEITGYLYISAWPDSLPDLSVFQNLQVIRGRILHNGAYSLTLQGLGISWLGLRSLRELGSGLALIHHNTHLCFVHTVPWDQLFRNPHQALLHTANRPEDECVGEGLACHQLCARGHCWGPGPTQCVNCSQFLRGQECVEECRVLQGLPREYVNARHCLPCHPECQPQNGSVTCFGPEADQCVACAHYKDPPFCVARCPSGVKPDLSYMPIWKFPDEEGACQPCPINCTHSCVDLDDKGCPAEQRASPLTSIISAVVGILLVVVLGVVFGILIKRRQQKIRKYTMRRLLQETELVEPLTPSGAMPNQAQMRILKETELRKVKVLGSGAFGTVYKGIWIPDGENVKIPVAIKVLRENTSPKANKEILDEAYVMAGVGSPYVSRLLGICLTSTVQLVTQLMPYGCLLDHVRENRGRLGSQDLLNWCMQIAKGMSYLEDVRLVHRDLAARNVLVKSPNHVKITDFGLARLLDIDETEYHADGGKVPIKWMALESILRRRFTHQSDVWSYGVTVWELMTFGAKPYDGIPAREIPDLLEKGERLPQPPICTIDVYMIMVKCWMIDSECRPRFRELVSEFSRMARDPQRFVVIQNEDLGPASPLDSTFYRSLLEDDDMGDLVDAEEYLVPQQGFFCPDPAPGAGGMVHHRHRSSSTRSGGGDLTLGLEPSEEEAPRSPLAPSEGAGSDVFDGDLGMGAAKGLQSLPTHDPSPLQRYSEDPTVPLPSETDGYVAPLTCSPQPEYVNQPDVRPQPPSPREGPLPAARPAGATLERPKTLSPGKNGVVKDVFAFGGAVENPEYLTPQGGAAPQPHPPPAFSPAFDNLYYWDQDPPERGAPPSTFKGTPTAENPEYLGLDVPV

SMILES | viability [1] | Her2 level [2] | viability [3] | viability [4] | viability [5] | differential viability (reversal) ([6]; H69AR cells + 2 uM doxorubicin) | viability [6, 9] | viability [6, 10] | inhibition [7] | inhibition [8]
Cn1c(=O)n(CC(=O)OCc2ccccc2)c(=O)c2c1nc1n2CCCN1C1CCCCC1 | 81% | 86% (inactive) | 81% (inactive) | 96.4% (inactive) | 78.7% (inactive) | 32.8% (inactive) | 45.9% | 78.7% | -6.35% (inactive) | -0.16% (inactive)
Cn1c(-n2c(-c3ccco3)nc3ccccc3c2=O)nc2ccccc21 | 83% | 98% (inactive) | 83% (inactive) | 89.9% (inactive) | 90.3% (inactive) | 5.28% (inactive) | 85% | 90.3% | -1.47% (inactive) | 6.56% (inactive)
Cc1cc2n(n1)C(c1ccccc1)Nc1ccccc1-2 (stereo not given) | 97% | 104% (inactive) | 97% (inactive) | 77.1% (inactive) | 90.7% (inactive) | 1.64% (inactive) | 89.1% | 90.7% | -6% (inactive) | -6.13% (inactive)
Cc1nc2sc(C(c3ccco3)N3CCN(c4ccccc4F)CC3)c(O)n2n1 (stereo not given) | 97% | 85% (inactive) | 97% (inactive) | 101% (inactive) | 97.5% (inactive) | 7.17% (inactive) | 90.3% | 97.5% | -6.27% (inactive) | 0.95% (inactive)
Cc1cc(C)c2c(n1)nn1c(C3CC3)cc(C(F)(F)F)nc21 | 106% | 89% (inactive) | 106% (inactive) | 90.7% (inactive) | 92.4% (inactive) | -4.02% (inactive) | 96.4% | 92.4% | -5.41% (inactive) | 2.54% (inactive)
O=C(CSc1nnnn1-c1ccc(Cl)cc1)NC(=O)Nc1ccc2c(c1)OCCO2 | 104% | 101% (inactive) | 104% (inactive) | 66.9% (inactive) | 75.5% (inactive) | 0.67% (inactive) | 74.8% | 75.5% | -6% (inactive) | 3.02% (inactive)
Cc1c(C(=O)O)sc2nc3n(c(=O)c12)CCC(C)CC3 (stereo not given) | 93% | 87% (inactive) | 93% (inactive) | 82.2% (inactive) | 88.2% (inactive) | 5.25% (inactive) | 83% | 88.2% | -0.53% (inactive) | 8.69% (inactive)
O=C1c2ccccc2C(=O)N1CC(O)Cn1nnc2ccccc21 (stereo not given) | 120% | 108% (inactive) | 120% (inactive) | 90.9% (inactive) | 95.9% (inactive) | 4.44% (inactive) | 91.5% | 95.9% | -3.07% (inactive) | -3.71% (inactive)
Cc1c(C(=O)O)sc2ncn(C)c(=O)c12 | 106% | 78% (inactive) | 106% (inactive) | 100% (inactive) | 103% (inactive) | 11.7% (inactive) | 91.7% | 103% | -7.76% (inactive) | -4% (inactive)
O=C(CSc1nnc(Cc2cc(=O)[nH]c(=O)[nH]2)n1-c1ccccc1)NCC1CCCO1 (stereo not given) | 99% | 84.5% (inactive) | 99% (inactive) | 96.1% (inactive) | 98.4% (inactive) | 3.05% (inactive) | 95.4% | 98.4% | -6.8% (inactive) | -1.11% (inactive)
CCOC(=O)c1ccccc1NC(=O)Cn1cnc2c(cnn2-c2ccc(OC)cc2)c1=O | 89.5% | 91.5% (inactive) | 89.5% (inactive) | 81.4% (inactive) | 101% (inactive) | 1.5% (inactive) | 99.7% | 101% | -5.54% (inactive) | 1.83% (inactive)
Cc1onc(-c2ccccc2)c1C(N)=O | 91% | 93.5% (inactive) | 91% (inactive) | 97.7% (inactive) | 100% (inactive) | 13.8% (inactive) | 86.7% | 100% | -1.32% (inactive) | -4.35% (inactive)
CCOc1ccc(N2C(N)=NC(N)=NC2(C)C)cc1 | 92.5% | 85% (inactive) | 92.5% (inactive) | 101% (inactive) | 75.4% (inactive) | -26.6% (inactive) | 102% | 75.4% | -0.26% (inactive) | 12.1% (inactive)
O=C(O)c1ccc2c(c1)N(Cc1ccccc1F)C(=O)c1ccccc1S2=O (stereo not given) | 96% | 83.5% (inactive) | 96% (inactive) | 92.8% (inactive) | 103% (inactive) | 5.27% (inactive) | 97.8% | 103% | -3.73% (inactive) | 4.43% (inactive)
O=C1CCc2cc(S(=O)(=O)N3CCC(C(=O)Nc4nccs4)CC3)ccc2N1 | 98% | 105% (inactive) | 98% (inactive) | 110% (inactive) | 85.3% (inactive) | 4.98% (inactive) | 80.3% | 85.3% | -1.67% (inactive) | -1.17% (inactive)
Cc1nc2c3cnn(-c4ccccc4)c3ncn2n1 | 104% | 86% (inactive) | 104% (inactive) | 79.6% (inactive) | 96.7% (inactive) | 14.2% (inactive) | 82.5% | 96.7% | -3.87% (inactive) | 1.64% (inactive)

SMILES | viability [1] | Her2 level [2] | viability [3] | viability [4] | viability [5] | differential viability (reversal) ([6]; H69AR cells + 2 uM doxorubicin) | viability [6, 9] | viability [6, 10] | inhibition [7] | inhibition [8]
Cn1c(=O)c2c(nc(Br)n2CCSc2ncccn2)n(C)c1=O | 98% | 114% (inactive) | 98% (inactive) | 106% (inactive) | 103% (inactive) | 21.7% (inactive) | 81.1% | 103% | -1.87% (inactive) | -10.2% (inactive)
Cn1c(=O)n(Cc2ccc(F)cc2)c(=O)c2c1nc1n2CCCN1Cc1ccccc1 | 88.5% | 80.5% (inactive) | 88.5% (inactive) | 78.4% (inactive) | 70.1% (inactive) | 37.5% (inactive) | 32.6% | 70.1% | 0% (inactive) | 1.33% (inactive)
CCOC(=O)CSc1nc2sc(C)c(C)c2c(=O)n1C | 104% | 69% (inactive) | 104% (inactive) | 85.4% (inactive) | 94.2% (inactive) | 9.32% (inactive) | 84.8% | 94.2% | -2.34% (inactive) | -0.17% (inactive)
CN1/C(=C\C(=O)C(F)F)C(C)(C)c2ccccc21 | 90% | 100% (inactive) | 90% (inactive) | 99.5% (inactive) | 107% (inactive) | 19.5% (inactive) | 87.4% | 107% | -0.53% (inactive) | 1.77% (inactive)
COc1ccccc1N1CCN(c2nc3ccccc3nc2C(C#N)C(=O)OC(C)C)CC1 (stereo not given) | 77% | 112% (inactive) | 77% (inactive) | 71.6% (inactive) | 80.3% (inactive) | 3.12% (inactive) | 77.2% | 80.3% | 1.58% (inactive) | -1.82% (inactive)
COc1ccc(NC(=O)CSc2nnc(-c3ccccc3C)n2C)cc1 | 96.5% | 108% (inactive) | 96.5% (inactive) | 113% (inactive) | 100% (inactive) | 13.8% (inactive) | 86.4% | 100% | -4.55% (inactive) | -5.17% (inactive)
Cc1cc(=O)oc2cc(Oc3ncccn3)ccc12 | 98% | 106% (inactive) | 98% (inactive) | 101% (inactive) | 83% (inactive) | -6.5% (inactive) | 89.4% | 83% | -8.4% (inactive) | 16.7% (inactive)
O=C(O)c1cc2c(s1)CCCC2 | 88.5% | 93% (inactive) | 88.5% (inactive) | 104% (inactive) | 89.9% (inactive) | -1.15% (inactive) | 91.1% | 89.9% | -1.03% (inactive) | -7.83% (inactive)
CCCn1c2ccccc2c2nnc(SCC(=O)Nc3ncccn3)nc21 | 105% | 75.5% (inactive) | 105% (inactive) | 93.4% (inactive) | 87.6% (inactive) | 10.3% (inactive) | 77.4% | 87.6% | -0.53% (inactive) | -2.36% (inactive)
COc1ccccc1N1CCN(C(=O)C(Cc2ccccc2)NC(=O)C2CCCCC2)CC1 (stereo not given) | 73.5% | 85.5% (inactive) | 73.5% (inactive) | 74.8% (inactive) | 90.6% (inactive) | 3.88% (inactive) | 86.7% | 90.6% | -5.84% (inactive) | -2.62% (inactive)
CCOc1ccccc1OCC(=O)Nc1nnc(COC)s1 | 89% | 103% (inactive) | 89% (inactive) | 99.5% (inactive) | 91.8% (inactive) | -1.57% (inactive) | 93.3% | 91.8% | -2.8% (inactive) | 10.7% (inactive)
Nc1nnc(C(=O)c2ccccc2N)s1 | 108% | 91% (inactive) | 108% (inactive) | 102% (inactive) | 96.3% (inactive) | 5.43% (inactive) | 90.9% | 96.3% | -1.04% (inactive) | 3.93% (inactive)
Cc1ccc(Cn2c(SCCN3CCCCC3)nc3c2c(=O)[nH]c(=O)n3C)cc1 | 94.5% | 104% (inactive) | 94.5% (inactive) | 84.1% (inactive) | 81.7% (inactive) | -3.14% (inactive) | 84.8% | 81.7% | -7.6% (inactive) | -6.83% (inactive)
O=C(NCc1ccccc1)c1ccc(OC2CSC2)cc1 | 88% | 103% (inactive) | 88% (inactive) | 91.5% (inactive) | 112% (inactive) | 18.5% (inactive) | 93.6% | 112% | 2.34% (inactive) | -11% (inactive)
Cc1ccc(-c2csc3ncn(-n4c(C)ccc4C)c(=O)c23)o1 | 96% | 114% (inactive) | 96% (inactive) | 88.7% (inactive) | 91.3% (inactive) | 10.3% (inactive) | 81% | 91.3% | -5.27% (inactive) | -5.57% (inactive)
Nc1nonc1N1CCCCC1 | 85.5% | 152% (inactive) | 85.5% (inactive) | 106% (inactive) | 99.1% (inactive) | 11.5% (inactive) | 87.6% | 99.1% | -3.51% (inactive) | -7.33% (inactive)
